XBP1 UPR activ = activators of adaptive arm of unfolded protein response (XBP1) | activation, % at 20 µM | CHO-XBP1 luciferase reporter, IRE1-XBP1 UPR activation, luminescence; percent of tunicamycin response, DMSO as zero | hit rate 0.33% among 330,000;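 active means versus positive control, 20 µM dose yields 30% or more activation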;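 further: 100% = tunicamycin at 10 µg/mL and 0% = DMSO only wells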
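Material: IRE1-XBP1 luciferase reporter CHO line / Quantity: one thousand reporter cells per well / Buffer or medium: F12 with 10% serum / Compound: 20 µM single concentration, DMSO 1% / Times: 6 h treatment, 37 °C / Detection: Steady-Glo luciferase glow luminescence, 10 min after reagent addition / Benchmarks: tunicamycin high, DMSO low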
Cardio protect = myocardial damage modulation in H9c2 cells. hit rate 0.63% among 360,000. AID 588492. protection from H2O2 cell death, % at 20 µM. H9c2 cardiomyocytes, H2O2 injury protection, ATPLite, 2 h;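 active means compounds giving at least 50% protection of heart cells from peroxide-induced death in the single-dose screen, raw or plate-pattern-corrected value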;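 further: 0% = DMSO wells with peroxide and 100% = DMSO wells without peroxide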
UPR CHOP act = apoptotic UPR (CHOP) activation; CHO-CHOP luciferase reporter, luminescence; percent of tunicamycin response over DMSO baseline; activation, % at 10 µM; hit rate 0.34% among 330,000;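 active means at 10 µM dose, activation of 40% or more, normalized to positive control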;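 further: 100% = tunicamycin at 10 µg/mL and 0% = DMSO alone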
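Assay system: CHO-CHOP cells, stable luciferase reporter of PERK-eIF2a-CHOP signalling / Buffer or medium: F12 plus 10% serum / Compound dosing: one dose, 10 µM in 0.5% DMSO / Times: 6 h compound treatment, 37 °C / Technique: luciferase luminescence / Read-out: % reporter activation, DMSO baseline versus tunicamycin full activation / Benchmarks: tunicamycin and DMSO controls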
hiPSC survival = hiPSC single-cell survival enhancement; ATPlite luminescence; 100% = ROCK inhibitor wells, 0% = DMSO; survival enhancement, % at 20 µM; hit rate 0.044% among 360,000; AID 602274; in the data active means survival enhancement above about 18%;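 further: cells exposed to compounds for 16 hours before the ATP read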
CHOP inh = inhibitors of CHOP induction in ER stress response; hit rate 3.8% among 220,000; CHO-K1 CHOP-promoter luciferase, tunicamycin-induced, 15-18 h; inhibition, % at 10 µM; AID 2732;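 active means compounds that reduced the stress-induced luciferase reporter signal by more than about 70% of percent inhibition, limit read from the data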;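 further: 0% = tunicamycin plus vehicle and 100% = wells without tunicamycin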
* marks the source's active call; other numbers are inactive results; / = no result shown; ! = a repeat was not active. The entries come from a sample that favours hits as a whole.

SMILES	XBP1 UPR activ	Cardio protect	UPR CHOP act	hiPSC survival	CHOP inh
COc1cc(OC)cc(C(=O)NNC(=O)C(=O)Nc2cc(OC)c(Cl)cc2OC)c1	-4	10	0	0	/
CCOC(=O)C1=C(C)n2c(s/c(=C3\C(=O)Nc4ccccc43)c2=O)=NC1c1ccc(OC)cc1 (stereo not given)	16	5	4	-2	78*
CN(C(=O)COC(=O)c1nc(Cl)c(Cl)c(Cl)c1Cl)C1CCS(=O)(=O)C1 (stereo not given)	/	-2	/	42*	56
CC(=O)c1ccc(NC(=S)NC(C)c2ccc(Cl)cc2Cl)cc1 (stereo not given)	-2	-23	2	-1	73*
Cc1nc2ccc(Cl)cc2[nH]1	/	-1	/	0	/
CCOC(=O)[C@]12CCC=C1N(Cc1ccc(Cl)cc1Cl)C(=O)[C@H](CC(=O)NCc1ccc(C)o1)C2	/	/	/	-1	/
Cc1ccc(N=Cc2c(O)c3ccccc3oc2=O)c(C)c1	7	-19	21	-1	/
CCN(CC(N)=O)S(=O)(=O)c1ccc(F)cc1	-3	-5	0	0	10
O=C1OCCN1C(=O)[C@H]1[C@H](c2ccc([N+](=O)[O-])cc2)C(c2cccc(Cl)c2)=NN1c1ccc(Br)cc1	0	51*	3	-1	/
CCOc1ccc(Nc2oc(-c3ccc(Cl)cc3)nc2C#N)cc1	4	-1	5	-2	75*
CCOC(=O)C1(C(C)(C)CC)CC(CSc2nc3ccccc3[nH]2)OC1=O (stereo not given)	-3	-25	-2	-4	75*
Cc1cccc(-c2nnc3sc(-c4ccccc4C)nn23)c1	2	11	2	1	83*
CN(C(=O)c1cccc(NC(=O)Cc2cccc(NC(=O)C3CCCN(C(=O)C4CCCCC4)C3)c2)c1)C1CC1 (stereo not given)	/	9	/	-1	/
COc1ccc(/C=N/N2CCN(c3ccccc3OC)CC2)cc1OC	2	-2	0	4	-4
CCn1c(-c2cc(-c3cc(C)ccc3C)nc3ccccc23)n[nH]c1=S	0	2	-2	-1	3
CC(C)(O)C#Cc1ccc(CNC[C@H]2O[C@@H](n3cnc4c(N)ncnc43)[C@H](O)[C@@H]2O)s1	0	5	5	-1	/
O=C(c1cccs1)N1N=C(c2ccccc2)CC1c1ccccc1 (stereo not given)	3	-13	-1	-1	78*
Cc1cc(Nc2ccccc2)nn1C(=O)c1ccc(Cl)cc1	-1	-3	4	0	77*
COc1ccccc1C(=O)NNC1=C(C(=O)C(F)(F)F)CCC1	-3	67*	-1	-2	5
COc1ccc(S(=O)(=O)NC2CCCCC2)cc1C	-3	0	-2	-1	83*
COc1cc2nc(Nc3ccc(F)cc3)nc(N)c2cc1OC	15	55*	6	0	/
Cc1ccc2nsnc2c1S(=O)(=O)N(Cc1ccco1)Cc1cc2cccc(C)c2[nH]c1=O	3	73*	2	3	32
CCN(Cc1ccccc1)S(=O)(=O)c1ccc(C(=O)Nc2nnc(-c3ccccc3OC)o2)cc1	-2	46	3	0	85*
COc1ccc2c(c1)CCc1c(C(=O)NCc3ccc(Cl)cc3)noc1-2	1	-4	1	3	-5
O=c1c2ccccc2nc2n1CCc1ccc(Br)cc1-2	/	0	/	-1	/
SMILES	XBP1 UPR activ	Cardio protect	UPR CHOP act	hiPSC survival	CHOP inh
CCOC(=O)CSc1nnc(CSc2nc3sc4c(c3c(=O)[nH]2)CCC4)n1-c1ccccc1	2	47	-1	4	-3
COC(=O)c1ccc2c(=O)n(Cc3ccco3)c(SCC(=O)Nc3ccc(C)c(Cl)c3)nc2c1	38*	-3	40	-2	30
CCn1nc(C(=O)O)c(=O)c2cc3c(cc21)OCO3	-5	-6	-1	-1	96*!
O=[N+]([O-])c1ccc(O)c(/C=N/Nc2nn[nH]n2)c1	0	-5	2	0	8
O=C(CCCN1C(=O)/C(=C/c2ccccc2Cl)SC1=S)NNC(=O)c1ccc(Cl)cc1Cl	-5	13	-5	0	95*
CCc1ccc2c(c1)C(c1ccc([N+](=O)[O-])cc1)=NNC(c1ccc(Br)cc1)=N2	0	7	15	0	84*
COCCNC(=O)c1ccc(N2CC3CC(C2)c2cccc(=O)n2C3)c(NC(=O)c2ccccc2Cl)c1 (stereo not given)	/	2	/	2	/
N#Cc1ccc(/C=C\c2nccc3c2[nH]c2ccccc23)cc1	-2	-18	-1	-1	78*
CCOc1cccc(C2C(C#N)=C(N)Oc3cc(C)[nH]c(=O)c32)c1OCC (stereo not given)	-2	-20	0	-1	22
O=c1[nH]c(NNC(=S)NCc2ccccc2)nc2c1C1(CCCCC1)Cc1ccccc1-2	-2	-4	-2	-3	87*

Source: PubChem BioAssay
